The target in assay [1] is T1, Glycogen phosphorylase, muscle form (Oryctolagus cuniculus) (UniProt P00489).
T1 sequence (whole entry): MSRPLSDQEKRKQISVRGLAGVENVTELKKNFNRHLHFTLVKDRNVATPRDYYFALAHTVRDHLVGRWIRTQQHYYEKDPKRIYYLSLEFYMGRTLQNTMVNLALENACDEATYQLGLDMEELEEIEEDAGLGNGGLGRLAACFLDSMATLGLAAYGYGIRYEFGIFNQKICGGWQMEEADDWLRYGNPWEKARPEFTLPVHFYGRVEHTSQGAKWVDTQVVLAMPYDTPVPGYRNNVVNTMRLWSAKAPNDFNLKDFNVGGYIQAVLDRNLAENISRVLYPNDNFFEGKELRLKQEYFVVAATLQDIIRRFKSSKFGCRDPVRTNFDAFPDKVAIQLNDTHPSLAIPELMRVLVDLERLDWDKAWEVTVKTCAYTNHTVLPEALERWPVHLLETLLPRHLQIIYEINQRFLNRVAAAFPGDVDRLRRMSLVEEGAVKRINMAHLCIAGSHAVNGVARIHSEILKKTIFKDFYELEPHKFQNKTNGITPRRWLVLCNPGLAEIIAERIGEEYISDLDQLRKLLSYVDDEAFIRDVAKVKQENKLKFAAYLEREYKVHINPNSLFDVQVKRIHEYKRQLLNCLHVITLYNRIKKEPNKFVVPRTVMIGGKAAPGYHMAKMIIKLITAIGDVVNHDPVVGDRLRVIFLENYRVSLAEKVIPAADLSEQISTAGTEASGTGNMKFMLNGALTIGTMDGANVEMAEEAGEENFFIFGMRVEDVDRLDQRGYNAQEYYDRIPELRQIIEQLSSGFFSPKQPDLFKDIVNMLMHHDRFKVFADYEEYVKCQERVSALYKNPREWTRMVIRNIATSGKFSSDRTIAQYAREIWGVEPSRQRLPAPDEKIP
Put plainly: Inhibition of rabbit muscle glycogen phosphorylase at 222 uM. A digest of the protocol: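 Rabbit muscle glycogen phosphorylase a at 0.475 µg/mL, assayed in the glycogen-synthesis direction. Run 30 min at 22 °C. Compounds added in 14% DMSO. Released phosphate read at 620 nm by malachite green/ammonium molybdate in 1 M HCl. Duplicates on two occasions, averaged.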

In assay [2] the target is T2, Glycogen phosphorylase, muscle form (Oryctolagus cuniculus, UniProt P00489).
T2 sequence (P00489 whole entry): T1 sequence (whole entry)
Put plainly: Inhibition of rabbit muscle glycogen phosphorylase.

Assay [3] has as its target T1, Glycogen phosphorylase, muscle form (Oryctolagus cuniculus). To be noted: 111 uM.

With `CCCNc1cccn(CC(=O)NCc2ccccc2)c1=O`, the inhibition in assay [1] came to 80%. Besides, in assay [2], the IC50 stood at 343 µM.
In assay [1], `O=C(Cn1cccc(NC(=O)c2ccccc2)c1=O)NCCN1CCCCC1` had an inhibition below 20%.
Consider `CCOC(=O)Cn1cccc(NCc2ccccc2)c1=O`, for which, in assay [1], the inhibition was below 20%.
Same read-out and setting: under `CC(=O)Nc1cccn(CC(=O)NC(C)C)c1=O` stands below 20%.
As for `O=C(Cn1cccc(NCc2ccccc2)c1=O)N1CCCC1`, in assay [1], the inhibition was below 20%.
Compound `CCCNc1cccn(CC(=O)NCc2ccc(Cl)c(Cl)c2)c1=O` yielded an inhibition in assay [1] of 40%. Further, half-maximal inhibition in assay [2] (IC50) required 1770 µM.
In turn, `O=C(Cn1cccc(NC(=O)c2ccccc2)c1=O)NCc1ccc(Cl)c(Cl)c1` had an inhibition in assay [1] of 45%. In assay [2], this compound came in with an IC50 of 162 µM.
For the compound `NS(=O)(=O)c1ccc(CCNC(=O)Cn2cccc(NC(=O)c3ccccc3)c2=O)cc1`, the inhibition in assay [1] was below 20%.
Compound `O=C(Cn1cccc(NC(=O)c2ccccc2)c1=O)N[C@H](CO)Cc1ccccc1` returned an inhibition in assay [1] below 20%.
In assay [1], `CC(=O)Nc1cccn(CC(=O)N2CCCC2)c1=O` displayed an inhibition below 20%.
Take `CCNC(=O)Cn1cccc(NC(=O)c2ccccc2)c1=O`: the inhibition in assay [1] is below 20%.
In turn, `COCCCNC(=O)Cn1cccc(NC(=O)c2ccccc2)c1=O` gave an inhibition in assay [1] below 20%.
In turn, `O=C(Cn1cccc(NCc2ccccc2)c1=O)NCc1ccc(Cl)c(Cl)c1` displayed an inhibition in assay [1] of 94%. For the same compound, the half-inhibitory concentration (IC50) in assay [2] was 6.3 µM.
`CCCNC(=O)Cn1cccc(NC(=O)c2ccccc2)c1=O`: the inhibition in assay [1] is below 20%.
For the compound `COc1ccccc1CNC(=O)Cn1cccc(NCc2ccccc2)c1=O`, in assay [1], the inhibition stood at 38%. This compound showed an IC50 in assay [2] of 308 µM.
As for `CC(C)(CO)NC(=O)Cn1cccc(NC(=O)c2ccccc2)c1=O`, the inhibition in assay [1] is below 20%.
As to `O=C(Cn1cccc(NC(=O)c2ccccc2)c1=O)NCCO`, the inhibition in assay [1] is below 20%.
With `CCOC(=O)Cn1cccc(NC(C)=O)c1=O`, the inhibition in assay [1] is below 20%.
The compound `O=C(Cn1cccc(NC(=O)c2ccccc2)c1=O)N[C@H](CO)c1ccccc1` registered an inhibition in assay [1] below 20%.
For the compound `CC(C)NC(=O)Cn1cccc(NCc2ccccc2)c1=O`, the inhibition in assay [1] was below 20%.
As to `CCCNc1cccn(CC(=O)N2CCCC2)c1=O`, the inhibition in assay [1] was below 20%.
With `O=C(Cn1cccc(NC(=O)c2ccccc2)c1=O)N[C@@H](CO)Cc1ccccc1`, in assay [1], the inhibition was below 20%.
The compound `CCCNC(=O)Cn1cccc(NC(C)=O)c1=O` gave an inhibition in assay [1] below 20%.
The compound `O=C(Cn1cccc(NC(=O)c2ccccc2)c1=O)NN1CCOCC1` yielded an inhibition in assay [1] below 20%.
In assay [1], `CCOC(=O)Cn1cccc(NC(=O)c2ccccc2)c1=O` yielded an inhibition below 20%.
As to `CC(=O)Nc1cccn(CC(=O)NCCO)c1=O`, the inhibition in assay [1] is below 20%.
In assay [1], `CC(C)CNC(=O)Cn1cccc(NC(=O)c2ccccc2)c1=O` registered an inhibition below 20%.
In turn, `O=C(Cn1cccc(NC(=O)c2ccccc2)c1=O)NCc1ccccn1` showed an inhibition in assay [1] below 20%.
Take `CCCNc1cccn(CC(=O)OCC)c1=O`: the inhibition in assay [1] was below 20%.
`O=C(Cn1cccc(NCc2ccccc2)c1=O)NC1CCN(Cc2ccccc2)CC1` came in with an inhibition in assay [1] of 45%. Also, the IC50 in assay [2] amounted to 813 µM.
With `CCCCNC(=O)Cn1cccc(NC(=O)c2ccccc2)c1=O`, in assay [1], the inhibition was below 20%.
In assay [1], `NCCNC(=O)Cn1cccc(NC(=O)c2ccccc2)c1=O` displayed an inhibition below 20%.
In turn, `CC(=O)Nc1cccn(CC(=O)NCc2ccc(Cl)c(Cl)c2)c1=O` came in with an inhibition in assay [1] of 45%. Further, the IC50 in assay [2] was 372 µM.
The compound `O=C(Cn1cccc(NCc2ccccc2)c1=O)N[C@H](CO)Cc1ccccc1` had an inhibition in assay [1] of 94%.
With `CC(=O)Nc1cccn(CC(=O)NCc2ccccc2)c1=O`, the inhibition in assay [1] was below 20%.
Same read-out and setting: under `CC(=O)Nc1cccn(CC(=O)NC2CCCCC2)c1=O` stands below 20%.
Still for that read-out and setting: the value for `O=C(Nc1cccn(CC(=O)N2CCOCC2)c1=O)c1ccccc1` was below 20%; that for `O=C(Cn1cccc(NC(=O)c2ccccc2)c1=O)NCCCN1CCOCC1` was below 20%.
`O=C(Cn1cccc(NCc2ccccc2)c1=O)NCc1ccccc1` registered an inhibition in assay [3] of 96%. The compound further came in with an IC50 in assay [2] of 34.2 µM.
For the compound `O=C(Cn1cccc(NC(=O)c2ccccc2)c1=O)NC1CCN(Cc2ccccc2)CC1`, in assay [1], the inhibition is below 20%.
Take `CC(C)NC(=O)Cn1cccc(NC(=O)c2ccccc2)c1=O`: the inhibition in assay [1] was below 20%.
In the case of `CCCNC(=O)Cn1cccc(NCCC)c1=O`, in assay [1], the inhibition was below 20%.
Regarding `O=C(Nc1cccn(CC(=O)N2CCCC2)c1=O)c1ccccc1`, in assay [1], the inhibition is below 20%.
Turning to `O=C(Cn1cccc(NCc2ccccc2)c1=O)NCc1ccccn1`, the inhibition in assay [1] is below 20%.
Compound `O=C(Cn1cccc(NCc2ccccc2)c1=O)N[C@H](CO)c1ccccc1` had an inhibition in assay [1] of 40%. In assay [2], this compound registered an IC50 of 120 µM.
`O=C(Cn1cccc(NC(=O)c2ccccc2)c1=O)NCc1ccccc1` came in with an inhibition in assay [1] below 20%.
On to `O=C(Nc1cccn(CC(=O)N2CCCCC2)c1=O)c1ccccc1`, for which the inhibition in assay [1] is below 20%.
On to `CCCNC(=O)Cn1cccc(NCc2ccccc2)c1=O`, for which the inhibition in assay [1] was below 20%.

Broadly, the inhibition is the share of the control response that was lost under treatment. High values mean a response far below the control, low ones a response near the control. One may read the IC50 as the midpoint of a concentration-inhibition curve. A low value points to greater potency in that assay.

Values taken from ChEMBL document CHEMBL1152931, “Glycogen phosphorylase inhibitory effects of 2-oxo-1,2-dihydropyridin-3-yl amide derivatives” (Bioorg Med Chem, 2009).
